Experimental data taken from ChEMBL document CHEMBL1122629, “Potent and selective antagonists of the antidiuretic responses to arginine-vasopressin based on modifications of [1-(beta-mercapto-beta,beta-pentamethylenepropionic acid),2-D-isoleucine,4- valine]arginine-vasopressin at position 4” (J Med Chem, 1984).
*1 amine or outer side, *2 acyl side, *3 side chain or, on linkers, in order; H or OH if unused. Where a SMILES comes first, the peptide text is derived from it. Bridges are numbered along the chain shown (N, C = ends). [ ]: non-standard residue; d: D form. X1 = O=C(CC1(S[*:2])CCCCC1)[*:1]; Orn = NCCC[C@H](N)C(=O)O

Experiments:
[1] = species on record: Rattus norvegicus; assay: Anti-oxytocic activity on isolated rat uterus in absence of Mg2+. pA2 value is negative logarithm of effective dose (ED); type: functional; conditions: read-out: pA2 (converted)
Summary of the method: (§1)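 Isolated rat uterus, with USP posterior pituitary reference standard as agonist. Antagonism expressed as pA2.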

[2] = species on record: Rattus norvegicus; assay: Antidiuretic activity in rats and pA2 value is negative logarithm of effective dose (ED); type: functional, organism-based; conditions: Urine, read-out: pA2 (converted)
Summary of the method: (§2)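 Antidiuretic assay in rats under ethanol anaesthesia against the USP posterior pituitary reference standard. Standard given 20 min after antagonist, or 10 min for analogues lacking agonism. Each peptide given at a high and a low dose. ED is the dose (nmol/kg) that cuts the response to 2x units of agonist to the response to 1x unit given before antagonist. […] Means ± SE, n assays.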

[3] = species on record: Rattus norvegicus; assay: Anti-oxytocic activity on isolated rat uterus in presence of 0.5 mM of Mg2+. pA2 value is negative logarithm of effective dose (ED); type: functional; conditions: read-out: pA2 (converted); summary of the method: as §1
[4] = system: Rattus norvegicus; assay: Compound was evaluated in vivo for anti-vasopressor activity in rats and pA2 value is negative logarithm of effective dose (ED); type: functional, organism-based; conditions: read-out: pA2 (converted)
Summary of the method: (§3)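 Intravenous vasopressor assay in phenoxybenzamine-treated rats under urethane anaesthesia, agonist USP posterior pituitary reference standard. ED is the dose (nmol/kg) that reduces the response to 2x units of agonist to that of 1x unit given before antagonist. […] Means ± SE, number of assays given.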

[5] = system: Rattus norvegicus; assay: Compound was evaluated in vivo for anti-oxytocic activity in rat uteri. pA2 value is negative logarithm of effective dose (ED); type: functional, organism-based; conditions: read-out: pA2 (converted)
Summary of the method: (§4)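 Rat uterus in situ, with synthetic oxytocin as agonist. ED is the dose (nmol/kg) that lowers the response to 2x units of agonist to that of 1x unit given before antagonist.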

[6] = species on record: Rattus norvegicus; assay: Anti-oxytocic activity in rat uterus and effective dose (ED) was reported.; type: functional; summary of the method: as §4
[7] = Ratio of anti-vasopressor ED50 to antiantidiuretic ED50; type: functional, Urine
Summary of the method: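 Ratio of antivasopressor ED to antiantidiuretic ED. Each ED is the dose (nmol/kg) that lowers the response to 2x units of agonist to that of 1x unit before antagonist. Measured in rats: vasopressor assay in phenoxybenzamine-treated, urethane-anaesthetised animals; antidiuretic assay under ethanol anaesthesia.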

[8] = system: Rattus norvegicus; assay: In vivo anti-vasopressor activity in phenoxybenzamine-treated rats under urethane anesthesia is measured as effective dose; type: functional; summary of the method: as §3
[9] = system: Rattus norvegicus; assay: In vivo antidiuretic activity in rat measured as dose that reduced the response seen with 2x units of agonist to equal the response seen with 1x unit of agonist administered before antagonist; type: functional, Urine; summary of the method: as §2
[10] = system: Rattus norvegicus; assay: Evaluated in vivo for logarithm effective dose (ED); type: functional, organism-based
[11] = species on record: Rattus norvegicus; assay: Anti-oxytocic activity in rat uterus pA2 value is negative logarithm of effective dose (ED); type: functional, organism-based; conditions: read-out: pA2 (converted)
[12] = species on record: Rattus norvegicus; assay: In vitro anti-oxytocic activity on isolated rat uteri in absence of Mg2+. pA2 value is negative logarithm of effective dose (ED); type: functional; conditions: read-out: pA2 (converted); summary of the method: as §1
[13] = system: Rattus norvegicus; assay: Compound was evaluated in vivo for anti-oxytocic activity in rat uterus. pA2 value is negative logarithm of effective dose (ED); type: functional, organism-based; conditions: read-out: pA2 (converted); summary of the method: as §4

SMILES | Kb [1] [nM] | Kb [2] [nM] | Kb [3] [nM] | ED [6] [nmol/kg] | Ratio [7] | ED [8] [nmol/kg] | ED [9] [nmol/kg] | in vivo pA2 effective dose (as concentration) [10] [µM] | other results
CC[C@@H](C)[C@H]1NC(=O)CC2(CCCCC2)SSC[C@@H](C(=O)N2CCC[C@H]2C(=O)N[C@@H](CCCN=C(N)N)C(=O)NCC(N)=O)NC(=O)[C@H](CC(N)=O)NC(=O)[C@H]([C@@H](C)CC)NC(=O)[C@H](Cc2ccccc2)NC1=O [listing 1 of 2 here] | 33.9 | 9.12 | 15.1 |  |  |  |  |  | Kb [4]: 380 nM; Kb [5]: 126 nM
CC[C@@H]1NC(=O)[C@H](Cc2ccccc2)NC(=O)[C@@H]([C@H](C)CC)NC(=O)CC2(CCCCC2)SSC[C@@H](C(=O)N2CCC[C@H]2C(=O)N[C@@H](CCCN=C(N)N)C(=O)NCC(N)=O)NC(=O)[C@H](CC(N)=O)NC1=O [listing 1 of 2 here] |  |  |  | 19 | 29 | 12 | 0.41 |  | 
CC[C@@H](C)[C@H]1NC(=O)CC2(CCCCC2)SSC[C@@H](C(=O)N2CCC[C@H]2C(=O)N[C@@H](CCCN=C(N)N)C(=O)NCC(N)=O)NC(=O)[C@H](CC(N)=O)NC(=O)[C@H](CO)NC(=O)[C@H](Cc2ccccc2)NC1=O | 52.5 | 55 | 151 |  |  |  |  | 0.617 | 
CCC[C@@H]1NC(=O)[C@H](Cc2ccccc2)NC(=O)[C@@H]([C@H](C)CC)NC(=O)CC2(CCCCC2)SSC[C@@H](C(=O)N2CCC[C@H]2C(=O)N[C@@H](CCCN=C(N)N)C(=O)NCC(N)=O)NC(=O)[C@H](CC(N)=O)NC1=O [listing 1 of 2 here] |  |  |  | 22 | 1.2 | 8.2 | 7 |  | 
CCC[C@@H]1NC(=O)[C@H](Cc2ccccc2)NC(=O)[C@@H]([C@H](C)CC)NC(=O)CC2(CCCCC2)SSC[C@@H](C(=O)N2CCC[C@H]2C(=O)N[C@@H](CCCN=C(N)N)C(=O)NCC(N)=O)NC(=O)[C@H](CC(N)=O)NC1=O [listing 2 of 2 here] | 14.8 | 97.7 | 15.8 |  |  |  |  | 0.11 | Kb [11]: 295 nM
NC(=O)CNC(=O)[C@H](CCCN=C(N)N)NC(=O)[C@@H]1CCCN1C(=O)[C@@H]1CSSC2(CCCCC2)CC(=O)N[C@H](Cc2ccccc2)C(=O)N[C@@H](Cc2ccccc2)C(=O)N[C@@H](CO)C(=O)N[C@@H](CC(N)=O)C(=O)N1 [listing 1 of 2 here] |  |  |  | 13 | 0.41 | 1.6 | 3.9 |  | 
NCCC[C@@H]1NC(=O)[C@H](Cc2ccccc2)NC(=O)[C@@H](Cc2ccccc2)NC(=O)CC2(CCCCC2)SSC[C@@H](C(=O)N2CCC[C@H]2C(=O)N[C@@H](CCCN=C(N)N)C(=O)NCC(N)=O)NC(=O)[C@H](CC(N)=O)NC1=O ([dF]F[Orn]NCPRG-NH2; linker N-5 via X1) | 18.6 | 316 | 20 |  |  |  |  | 0.0269 | 
NC(=O)CNC(=O)[C@H](CCCN=C(N)N)NC(=O)[C@@H]1CCCN1C(=O)[C@@H]1CSSC2(CCCCC2)CC(=O)N[C@H](Cc2ccccc2)C(=O)N[C@@H](Cc2ccccc2)C(=O)N[C@@H](CO)C(=O)N[C@@H](CC(N)=O)C(=O)N1 [listing 2 of 2 here] | 22.9 | 46.8 | 14.8 |  |  |  |  | 0.0234 | Kb [11]: 200 nM
CC[C@@H]1NC(=O)[C@H](Cc2ccccc2)NC(=O)[C@@H]([C@H](C)CC)NC(=O)CC2(CCCCC2)SSC[C@@H](C(=O)N2CCC[C@H]2C(=O)N[C@@H](CCCN=C(N)N)C(=O)NCC(N)=O)NC(=O)[C@H](CC(N)=O)NC1=O [listing 2 of 2 here] |  | 6.03 | 93.3 |  |  |  |  |  | Kb [4]: 186 nM; Kb [11]: 224 nM; Kb [12]: 32.4 nM
CC[C@@H](C)[C@H]1NC(=O)CC2(CCCCC2)SSC[C@@H](C(=O)N2CCC[C@H]2C(=O)N[C@@H](CCCN=C(N)N)C(=O)NCC(N)=O)NC(=O)[C@H](CC(N)=O)NC(=O)[C@H]([C@@H](C)O)NC(=O)[C@H](Cc2ccccc2)NC1=O [listing 1 of 2 here] |  |  |  | 9.5 | 12 | 10.5 | 0.88 |  | 
CC[C@@H](C)[C@H]1NC(=O)CC2(CCCCC2)SSC[C@@H](C(=O)N2CCC[C@H]2C(=O)N[C@@H](CCCN=C(N)N)C(=O)NCC(N)=O)NC(=O)[C@H](CC(N)=O)NC(=O)[C@H](C)NC(=O)[C@H](Cc2ccccc2)NC1=O [listing 1 of 2 here] |  |  |  | 57 | 39 | 66 | 1.7 |  | 
CC[C@@H](C)[C@H]1NC(=O)CC2(CCCCC2)SSC[C@@H](C(=O)N2CCC[C@H]2C(=O)N[C@@H](CCCN=C(N)N)C(=O)NCC(N)=O)NC(=O)[C@H](CC(N)=O)NC(=O)[C@H]([C@@H](C)O)NC(=O)[C@H](Cc2ccccc2)NC1=O [listing 2 of 2 here] | 7.94 | 12.3 | 20.4 |  |  |  |  | 0.148 | Kb [13]: 135 nM
CC[C@@H](C)[C@H]1NC(=O)CC2(CCCCC2)SSC[C@@H](C(=O)N2CCC[C@H]2C(=O)N[C@@H](CCCN=C(N)N)C(=O)NCC(N)=O)NC(=O)[C@H](CC(N)=O)NC(=O)[C@H]([C@@H](C)CC)NC(=O)[C@H](Cc2ccccc2)NC1=O [listing 2 of 2 here] |  |  |  | 9.4 | 39 | 26 | 0.67 |  | 
CC[C@@H](C)[C@H]1NC(=O)CC2(CCCCC2)SSC[C@@H](C(=O)N2CCC[C@H]2C(=O)N[C@@H](CCCN=C(N)N)C(=O)NCC(N)=O)NC(=O)[C@H](CC(N)=O)NC(=O)[C@H](CC2CCCCC2)NC(=O)[C@H](Cc2ccccc2)NC1=O | 36.3 | 229 | 81.3 |  |  |  |  | 0.275 | 
CC[C@@H](C)[C@H]1NC(=O)CC2(CCCCC2)SSC[C@@H](C(=O)N2CCC[C@H]2C(=O)N[C@@H](CCCN=C(N)N)C(=O)NCC(N)=O)NC(=O)[C@H](CC(N)=O)NC(=O)[C@H](C)NC(=O)[C@H](Cc2ccccc2)NC1=O [listing 2 of 2 here] | 31.6 | 17.4 | 33.9 |  |  |  |  |  | Kb [4]: 933 nM; Kb [11]: 724 nM
CC[C@@H](C)[C@H]1NC(=O)CC2(CCCCC2)SSC[C@@H](C(=O)N2CCC[C@H]2C(=O)N[C@@H](CCCN=C(N)N)C(=O)NCC(N)=O)NC(=O)[C@H](CC(N)=O)NC(=O)[C@H](CC(C)C)NC(=O)[C@H](Cc2ccccc2)NC1=O | 14.5 | 158 | 26.9 |  |  |  |  | 0.178 | 
